From PubChem BioAssay
Most compounds without a hit are left out; they make up all but 2.6% or so of the library.
SENP7 inh – SENP7 protease inhibitors, primary screen, biochemical, luminescence, uHTS | Sentrin-specific protease 7 (Homo sapiens), Q9BQF6 | recombinant SENP7, Z-RLRGG-aminoluciferin luminescence, 40 min | inhibition, % at 5 µM | hit rate 1.5% among 330,000 | AID 434973, 2010;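 active = inhibition above about 50% at the single test dose, limit read from the data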
Platelet DG rel – inhibitors of platelet dense granule secretion, primary screen, cell-based, MLPCN, human platelets; AID 1663, 2009; human platelet-rich plasma, SFLLRN dense granule ATP release, luminescence; hit rate 0.22% among 300,000; inhibition, %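 (compounds screened at 7.5 µM in platelet-rich plasma)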;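 active = mean replicate score, as percent of positive control, at or above 50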
SENP8 block-1 – human SENP8 protease inhibitors, primary screen, biochemical, fluorescence, Nedd8 protein substrate, uHTS. recombinant SENP8. inhibition, % at 20 µM. hit rate 0.64% among 360,000. AID 602440, 2012; in the data active = inhibition mostly above about 40%, no sharp cut-off; inactive = mostly below about 27%
Target sequence (Q96LD8 whole entry, looked up): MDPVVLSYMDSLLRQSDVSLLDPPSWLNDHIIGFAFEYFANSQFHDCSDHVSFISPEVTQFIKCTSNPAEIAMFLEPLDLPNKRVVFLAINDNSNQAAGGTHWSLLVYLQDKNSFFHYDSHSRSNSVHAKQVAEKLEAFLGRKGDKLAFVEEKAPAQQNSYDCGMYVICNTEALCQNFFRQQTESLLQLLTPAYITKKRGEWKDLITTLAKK
SENP6 inh – SENP6 protease inhibitors, primary screen, biochemical, luminescence, uHTS; inhibition, % at 10 µM; hit rate 1.8% among 330,000; Recombinant SENP6 catalytic domain, aminoluciferin luminescence; Sentrin-specific protease 6 (Homo sapiens), Q9GZR1;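 active = inhibition above about 50% at the single tested dose, limit read from the data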
SENP8 block-2 – SENP8 protease inhibitors, primary screen, biochemical, luminescence; Sentrin-specific protease 8 (Homo sapiens), Q96LD8; purified SENP8, Z-RLRGG-aminoluciferin cleavage; inhibition, % at 10 µM; hit rate 1.2% among 330,000; in the data active = inhibition above about 50%
SENP1 inh – human SENP1 catalytic domain inhibitors, primary screen, biochemical, FRET, uHTS; Sentrin-specific protease 1 (Homo sapiens), Q9P0U3; recombinant SENP1 catalytic domain, CyPet-SUMO1-YPet FRET cleavage; inhibition, % at 10 µM; hit rate 0.21% among 360,000;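 active = inhibition at least 30% at 10 µM, raw YFP signal under a set limit, fluorescence ratio 0.5 to 1.5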
Target sequence (Q9P0U3 419-644 limits assumed): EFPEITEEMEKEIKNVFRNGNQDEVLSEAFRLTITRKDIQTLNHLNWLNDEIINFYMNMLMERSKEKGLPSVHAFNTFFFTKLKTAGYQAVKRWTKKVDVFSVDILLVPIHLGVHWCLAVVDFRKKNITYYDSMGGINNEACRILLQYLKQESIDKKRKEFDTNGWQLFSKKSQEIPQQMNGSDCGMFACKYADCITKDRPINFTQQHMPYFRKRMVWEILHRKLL
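Test system: human SENP1 catalytic domain; medium: Tris pH 8 buffer plus EDTA, NaCl, BME, BSA, NP40, catalase; incubation: 50 min reaction at room temperature; technique: FRET, CFP and YFP emission; controls: no-enzyme low control and enzyme-plus-DMSO high control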
SENP8 confirm – SENP8 protease inhibitors, retest, confirmation, biochemical, luminescence, single concentration; Recombinant SENP8, Z-RLRGG-aminoluciferin luminescence, 60 min; hit rate 40% among 6,200; inhibition, % at 12.5 µM; shares compounds with SENP7 inh;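 active = mean inhibition across replicates above about 50%, limit read from the data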
SENP6 conf – SENP6 protease inhibitors, confirmation, biochemical, luminescence, single concentration | hit rate 58% among 6,200 | AID 488915, 2010 | recombinant SENP6, Z-RLRGG-aminoluciferin luminescence | inhibition, % at 12.5 µM | shares compounds with SENP7 inh
SENP7 conf – SENP7 protease inhibitors, retest, confirmation, biochemical, luminescence, single concentration; shares compounds with SENP7 inh; hit rate 69% among 6,200; inhibition, % at 12.5 µM; AID 488917, 2010; recombinant SENP7, Z-RLRGG-aminoluciferin luminescence, 40 min
Casp3 SENP sel – caspase-3 protease inhibitors, confirmation, selectivity assay for SENP inhibitor project, biochemical, single concentration. inhibition, % at 12.5 µM. hit rate 60% among 6,200. shares compounds with SENP7 inh. purified caspase-3, Z-DEVD-aminoluciferin luminescence, 60 min;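 active = mean inhibition above about 50%, limit read from the data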
Target sequence (P42574 28-227 limits assumed): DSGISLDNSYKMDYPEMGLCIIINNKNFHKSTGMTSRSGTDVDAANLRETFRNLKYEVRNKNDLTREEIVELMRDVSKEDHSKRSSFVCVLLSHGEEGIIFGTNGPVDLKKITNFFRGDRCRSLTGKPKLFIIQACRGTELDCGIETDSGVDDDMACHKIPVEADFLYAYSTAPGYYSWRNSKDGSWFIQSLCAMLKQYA
Luc interf – counter-screen for SENP inhibitors: luminescence interference; shares compounds with SENP7 inh; hit rate 39% among 6,200; Pre-incubated SENP8/Z-RLRGG-aminoluciferin, luciferase luminescence interference; inhibition, % at 12.5 µM;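 active = mean inhibition above about 50% when retested at one dose, limit read from the data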
Large screens that a line does not name were inactive (follow-up assays come after a bar, where shown).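 The calls were made as follows, unless noted: active = mean inhibition above about 50% in the one-dose retest (limit read from the data); inactive = the rest.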

O=C(Nc1cccc(O)c1)c1cc(-c2ccc3c(c2)OCO3)on1	SENP7 inh 100.8, Platelet DG rel 95.1, SENP6 inh 95.6, SENP8 block-2 89.5 | SENP8 confirm inactive | SENP6 conf 95.1 | SENP7 conf inactive | Casp3 SENP sel 76.8 | Luc interf inactive
CC(C)(C)C(=O)Nc1sc(-c2ccccc2)cc1C(=O)O	SENP6 inh 58 | SENP8 confirm inactive | SENP6 conf inactive | SENP7 conf 70 | Casp3 SENP sel inactive | Luc interf 52
CCOC(=O)c1ccc(-c2ccc(N3C(c4cccc(OC)c4)=Cc4ccc(F)cc4C3CC(C)=O)cc2)cc1F (stereo not drawn)	none (no result: SENP7 inh, Platelet DG rel, SENP6 inh, SENP8 block-2)
Nc1c(C(=O)O)ccc2c1C(=O)c1ccccc1C2=O	SENP8 block-2 54.1 | SENP8 confirm 68.8 | SENP6 conf 66.2 | SENP7 conf 83.4 | Casp3 SENP sel 78.7 | Luc interf 72.8
Cc1ccc(C(=O)Nc2ccc3c(c2)CCC3)cc1	SENP7 inh 90.6, SENP6 inh 87.9, SENP8 block-2 81.3 | SENP8 confirm 88.5 | SENP6 conf 89.1 | SENP7 conf 98.4 | Casp3 SENP sel 87.4 | Luc interf 86.4
Cc1ccc(NC(=O)c2scc3c2CCCC3)cc1	SENP7 inh 85.2, SENP6 inh 91.2 | SENP8 confirm inactive | SENP6 conf inactive | SENP7 conf inactive | Casp3 SENP sel inactive | Luc interf inactive
CCC(C)(C)NC(=O)COc1ccc(OCc2ccccc2)cc1	none
Cc1c(NC(=O)c2cc3c(s2)CCCC3)c(=O)n(-c2ccccc2)n1C	SENP8 block-2 61.2 | SENP8 confirm inactive | SENP6 conf inactive | SENP7 conf inactive | Casp3 SENP sel inactive | Luc interf inactive
CN1c2ccc(Cl)cc2C(=O)NC1c1ccc([N+](=O)[O-])s1 (stereo not drawn)	none
CCOC(=O)c1c(C)oc2c1C(=O)c1ccccc1C2=O	none
Cc1onc(-c2ccccc2)c1C(=O)Nc1nc2c(s1)CCCC2	none
O=C(Nc1nnc(-c2ccco2)o1)c1ccc2ccccc2c1	SENP6 inh 70.6 | SENP8 confirm inactive | SENP6 conf inactive | SENP7 conf inactive | Casp3 SENP sel inactive | Luc interf inactive
O=C1CN(C(=O)COC(=O)c2ccc([N+](=O)[O-])s2)c2ccccc2N1	SENP6 inh 53, SENP8 block-2 65 (no result: Platelet DG rel) | SENP8 confirm inactive | SENP6 conf 85 | SENP7 conf inactive | Casp3 SENP sel inactive | Luc interf inactive
CCOc1ccc(/C=C2\CCc3ccccc3C2=O)cc1	SENP7 inh 99.2, SENP6 inh 96.8, SENP8 block-2 95.0 | SENP8 confirm inactive | SENP6 conf 87.6 | SENP7 conf inactive | Casp3 SENP sel inactive | Luc interf inactive
CCSc1nsc(NC(=O)Nc2ccccc2F)n1	SENP6 inh 65.2 | SENP8 confirm inactive | SENP6 conf inactive | SENP7 conf 79.4 | Casp3 SENP sel inactive | Luc interf inactive
CC(=O)NCCC(=O)N1CCCC(N(C)CCc2ccccc2)C1 (stereo not drawn)	none
Cc1cc(C)n2c(SCC(=O)N(CC(C)C)c3c(N)n(CC(C)C)c(=O)[nH]c3=O)nnc2n1	none
Cc1ccc(-n2[nH]c(C)c(C=NC34CN5CN(CN(C5)C3)C4)c2=O)cc1C	none
O=C(c1cc2ccccc2cc1O)N1CCN(c2ccc([N+](=O)[O-])cc2)CC1	none
CO[C@H]1CN(C)C(=O)c2ccc(NC(=O)C3CCC3)cc2OC[C@H](C)N(CC2CCCCC2)C[C@@H]1C	none (no result: SENP7 inh, Platelet DG rel, SENP6 inh, SENP8 block-2)
CCCn1c(C(C)Nc2nc(-c3cc(Cl)c(N)c(Cl)c3)cs2)nc2cc(Cl)c(N3CCCCC3)cc21 (stereo not drawn)	none
C=CCNC(=S)Nc1ccc2nsnc2c1	SENP6 inh 59.7 | SENP8 confirm inactive | SENP6 conf inactive | SENP7 conf inactive | Casp3 SENP sel inactive | Luc interf inactive
O=C(Nc1scc(-c2cccs2)c1C(=O)O)c1cccs1	SENP6 inh 87.0, SENP8 block-2 75.7 | SENP8 confirm inactive | SENP6 conf 79.6 | SENP7 conf 94.6 | Casp3 SENP sel 79.6 | Luc interf 84.9
O=C(COC(=O)c1ccc([N+](=O)[O-])s1)NC(=O)NCc1ccccc1	SENP6 inh 87, SENP8 block-2 66 | SENP8 confirm 75 | SENP6 conf 84 | SENP7 conf inactive | Casp3 SENP sel inactive | Luc interf inactive
Cc1ccc(-c2nnc(SCc3ccccc3F)o2)cc1	SENP7 inh 58, SENP6 inh 67 | SENP8 confirm 61 | SENP6 conf 70 | SENP7 conf 87 | Casp3 SENP sel inactive | Luc interf inactive
CC1=NN(C(N)=S)C(=O)C1N=Nc1cccc(Cl)c1 (stereo not drawn)	SENP7 inh 66, SENP6 inh 92, SENP8 block-2 85 | SENP8 confirm inactive | SENP6 conf 90 | SENP7 conf 100 | Casp3 SENP sel 90 | Luc interf 88
Cc1ccc(O)c(NC(=O)c2ccc3c(c2)C(=O)N(Cc2cccnc2)C3=O)c1	SENP7 inh 86 | SENP8 confirm inactive | SENP6 conf inactive | SENP7 conf inactive | Casp3 SENP sel inactive | Luc interf inactive
CC(C)=CC(=O)Nc1ccccc1C(N)=O	none
O=C(CCCO)c1ccc2c(c1)OCCO2	none
Cc1ccc(C)c(Nc2nc(N)c3ccccc3n2)c1	SENP6 inh 58 | SENP8 confirm inactive | SENP6 conf inactive | SENP7 conf 75 | Casp3 SENP sel 65 | Luc interf inactive
